Source: ChEMBL document CHEMBL1122346, “Antihypertensive activity of 6-arylpyrido[2,3-d]pyrimidin-7-amine derivatives. 2. 7-Acyl amide analogues” (J Med Chem, 1983)
Values after ≈ are worked out from the molar mass of the structure shown. Values joined by “and” are separate entries in the source; they are usually repeats but may differ in a detail not shown here. Identical values can stand only once. One block for each compound: values may come before it.

Tests used:
[1] = Solubility, determined in 0.1 N HCl; type: physicochemical; conditions: read-out: S
Summary of the method: (§1)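 Dissolved compound was quantified by UV absorption. For the pH 7 value, the acidic solution was brought to pH 7 to give the unprotonated base, the precipitate was removed, and the supernatant was assayed again by UV.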

[2] = Solubility, determined in phosphate buffer at pH 7; type: physicochemical; summary of the method: as §1
[3] = Half-life measured in 1:1 ratio of MeOH and phosphate buffer at pH 7; Stable; type: ADME
Summary of the method: (§2)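 Hydrolytic stability was tested at room temperature on solutions of ca. 0.001-0.002%. Media were 0.1 N HCl (pH ~1.5), 50% MeOH/pH 7 phosphate buffer (pH ~8.0), and 50% MeOH/0.05 N aqueous NaOH (pH ~12.2). Changes in the UV spectrum were followed over 2 weeks.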

Rattus norvegicus [4] = test: Antihypertensive activity rating in conscious SHR after 2 hr post dose at 50 mg/kg (po); Range 10-20%; type: functional
Rattus norvegicus [5] = test: Antihypertensive activity rating in conscious SHR after 24 hr post dose at 50 mg/kg (po); type: functional
Rattus norvegicus [6] = test: Antihypertensive activity rating in conscious SHR after 24-72 hr post dose at 10 mg/kg (po); Range 10-20%; type: functional
Rattus norvegicus [7] = organism: Rattus norvegicus; test: Maximum percent decrease in blood pressure in SHR ( hour post dose in parentheses); type: functional
Rattus norvegicus [8] = test: Antihypertensive activity rating in conscious SHR after 10 hr post dose at 10 mg/kg (po); Range 10-20%; type: functional
Rattus norvegicus [9] = test: Antihypertensive activity rating in conscious SHR after 10 hr post dose at 50 mg/kg (po); type: functional
[10] = Half-life measured in 0.1 N HCl (*-<5% change after 14 days at 25 degrees C; Stable; type: ADME; conditions: buffer, 336 h; summary of the method: as §2
Rattus norvegicus [11] = test: Antihypertensive activity rating in conscious SHR after 2 hr post dose at 50 mg/kg (po); Range 20-30%; type: functional
Rattus norvegicus [12] = test: Antihypertensive activity rating in conscious SHR after 10 hr post dose at 50 mg/kg (po); Range 20-30%; type: functional
Rattus norvegicus [13] = test: Antihypertensive activity rating in conscious SHR after 18 hr post dose at 50 mg/kg (po); Range 20-30%; type: functional
Rattus norvegicus [14] = test: Antihypertensive activity rating in conscious SHR after 24 h post dose at 10 mg/kg (po); Range 10-20%; type: functional
Rattus norvegicus [15] = test: Antihypertensive activity rating in conscious SHR after 18 hr post dose at 50 mg/kg (po); type: functional
Rattus norvegicus [16] = test: Antihypertensive activity rating in conscious SHR after 2 hr post dose at 10 mg/kg (po); Range 10-20%; type: functional
Rattus norvegicus [17] = test: Antihypertensive activity rating in conscious SHR after 10 h post dose at 10 mg/kg (po); 0=No significant reduction; type: functional
Rattus norvegicus [18] = test: Antihypertensive activity rating in conscious SHR after 2 hr post dose at 10 mg/kg (po); 0=No significant reduction; type: functional
[19] = pKa value, measured in 67% of DMF; type: physicochemical; conditions: 67% DMF
Summary of the method: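 Dissociation constants were found by potentiometric titration in 67% N,N-dimethylformamide/water.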

[20] = Half-life measured in 0.1 N HCl; type: ADME; summary of the method: as §2
[21] = Half-life measured in 1:1 ratio of MeOH and 0.1 N NaOH; type: ADME; conditions: 1:1 MeOH / 0.1 N NaOH; summary of the method: as §2
Rattus norvegicus [22] = test: Antihypertensive activity rating in conscious SHR after 24 hr post dose at 50 mg/kg (po); Range 10-20%; type: functional
Rattus norvegicus [23] = test: Antihypertensive activity in conscious spontaneously hypertensive rats 10 hr following 50 mg/kg p.o.; No significant reduction.; type: functional; conditions: route oral
[24] = Half-life measured in 0.1 N HCl; Stable; type: ADME; conditions: buffer; summary of the method: as §2
[25] = pKa value, measured in 67% DMF/water
Rattus norvegicus [26] = test: Antihypertensive activity rating in conscious SHR after 10 hr post dose at 10 mg/kg (po); Range 20-30%; type: functional
Rattus norvegicus [27] = test: Antihypertensive activity rating in conscious SHR after 2 hr post dose at 10 mg/kg (po); Range 20-30%; type: functional
[28] = Half-life measured in 1:1 ratio of MeOH and phosphate buffer at pH 7; 15-17; type: ADME; conditions: 1:1 MeOH / phosphate buffer; summary of the method: as §2
Rattus norvegicus [29] = test: Antihypertensive activity rating in conscious SHR after 24 h post dose at 50 mg/kg (po); Range 20-30%; type: functional
Rattus norvegicus [30] = test: Antihypertensive activity in conscious spontaneously hypertensive rats 10 hr following 50 mg/kg p.o.; Range 10-20%.; type: functional; conditions: route oral
Rattus norvegicus [31] = test: Antihypertensive activity rating in conscious SHR after 18 hr post dose at 50 mg/kg (po); Range 10-20%; type: functional
Rattus norvegicus [32] = test: Antihypertensive activity in conscious spontaneously hypertensive rats 2 hr following 50 mg/kg p.o.; No significant reduction.; type: functional; conditions: route oral
Rattus norvegicus [33] = test: Antihypertensive activity rating in conscious SHR after 24 hr post dose at 10 mg/kg (po); 0=no significant reduction; type: functional
Rattus norvegicus [34] = test: Antihypertensive activity rating in conscious SHR after 2 hr post dose at 50 mg/kg (po); type: functional
Rattus norvegicus [35] = test: Antihypertensive activity rating in conscious SHR after 24 hr post dose at 50 mg/kg (po); 0=No significant reduction; type: functional
Rattus norvegicus [36] = test: Antihypertensive activity rating in conscious SHR after 24 h post dose at 10 mg/kg (po); 0=No significant reduction; type: functional
[37] = Half-life measured in 1:1 ratio of MeOH and phosphate buffer at pH 7; type: ADME; conditions: 1:1 MeOH / phosphate buffer; summary of the method: as §2
Rattus norvegicus [38] = test: Antihypertensive activity rating in conscious SHR after 24 hr post dose at 50 mg/kg (po)v; type: functional
Rattus norvegicus [39] = test: Antihypertensive activity rating in conscious SHR after 18 hr post dose at 50 mg/kg (po); 0=No significant reduction; type: functional

- solubility [1]: 4850 µg/mL (≈ 15.9 mM)
- solubility [2]: 7 µg/mL (≈ 0.0229 mM)
- T1/2 [3]: Stable
- T1/2 [10]: Stable
SMILES: Cc1ncc2cc(-c3c(Cl)cccc3Cl)c(N)nc2n1
- Activity rating (Rattus norvegicus [4]): 10%
- Activity rating (Rattus norvegicus [5]): >30%
- Activity rating (Rattus norvegicus [6]): 10%
- Decrease (Rattus norvegicus [7]): 32%
- Activity rating (Rattus norvegicus [8]): 10%
- Activity rating (Rattus norvegicus [9]): >30%

SMILES: Cc1ncc2cc(-c3c(Cl)cccc3Cl)c(NC(=O)C(F)(F)F)nc2n1
- Activity rating (Rattus norvegicus [11]): 20%
- Decrease (Rattus norvegicus [7]): 23%
- Activity rating (Rattus norvegicus [12]): 20%
- Activity rating (Rattus norvegicus [13]): 20%

SMILES: Cc1ncc2cc(-c3c(Cl)cccc3Cl)c(NC=O)nc2n1
- Activity rating (Rattus norvegicus [11]): 20%
- Activity rating (Rattus norvegicus [14]): 10%
- Decrease (Rattus norvegicus [7]): 33%
- Activity rating (Rattus norvegicus [8]): 10%
- Activity rating (Rattus norvegicus [9]): >30%
- Activity rating (Rattus norvegicus [15]): >30%
- Activity rating (Rattus norvegicus [16]): 10%

SMILES: Cc1ncc2cc(-c3c(Cl)cccc3Cl)c(NC(=O)c3ccc([N+](=O)[O-])cc3)nc2n1
- Activity rating (Rattus norvegicus [17]): 0%
- Activity rating (Rattus norvegicus [18]): 0%

- pKa [19]: 2.5
- T1/2 [3]: Stable
- half-life [20]: 3.4 h
- half-life [21]: 8.8 h
SMILES: CC(=O)/N=c1/c(-c2c(Cl)cccc2Cl)cc2cnc(C)nc2n1C
- Activity rating (Rattus norvegicus [4]): 10%
- Activity rating (Rattus norvegicus [22]): 10%
- Decrease (Rattus norvegicus [7]): 17%
- Activity rating (Rattus norvegicus [23]): 0%

- solubility [1]: 14600 µg/mL (≈ 40.2 mM)
- solubility [2]: 280 µg/mL (≈ 0.771 mM)
- pKa [19]: 4.2
- T1/2 [3]: Stable
- T1/2 [24]: Stable
- half-life [21]: 6 h
- pKa [25]: 11.3
SMILES: COC(=O)Nc1nc2nc(C)ncc2cc1-c1c(Cl)cccc1Cl
- Activity rating (Rattus norvegicus [4]): 10%
- Activity rating (Rattus norvegicus [22]): 10%
- Activity rating (Rattus norvegicus [6]): 10%
- Decrease (Rattus norvegicus [7]): 29%
- Activity rating (Rattus norvegicus [8]): 10%

SMILES: Cc1ncc2cc(-c3c(Cl)cccc3Cl)c(NC(=O)c3ccoc3)nc2n1
- Activity rating (Rattus norvegicus [14]): 10%
- Decrease (Rattus norvegicus [7]): 28%
- Activity rating (Rattus norvegicus [26]): 20%
- Activity rating (Rattus norvegicus [27]): 20%

- solubility [1]: 6600 µg/mL (≈ 16.5 mM)
- solubility [2]: 220 µg/mL (≈ 0.551 mM)
- pKa [19]: 4.3
- half-life [28]: 360 h
- T1/2 [24]: Stable
- half-life [21]: 4 h
- pKa [25]: 10.7
SMILES: Cc1ncc2cc(-c3c(Cl)cccc3Cl)c(NC(=O)c3ccco3)nc2n1
- Activity rating (Rattus norvegicus [4]): 10%
- Activity rating (Rattus norvegicus [29]): 20%
- Activity rating (Rattus norvegicus [6]): 10%
- Decrease (Rattus norvegicus [7]): 27%
- Activity rating (Rattus norvegicus [8]): 10%
- Activity rating (Rattus norvegicus [12]): 20%
- Activity rating (Rattus norvegicus [18]): 0%

SMILES: Cc1ncc2cc(-c3c(Cl)cccc3Cl)c(O)nc2n1
- Decrease (Rattus norvegicus [7]): 10%
- Activity rating (Rattus norvegicus [30]): 10%
- Activity rating (Rattus norvegicus [31]): 10%
- Activity rating (Rattus norvegicus [32]): 0%

SMILES: CCC(=O)Nc1nc2nc(C)ncc2cc1-c1c(Cl)cccc1Cl
- Activity rating (Rattus norvegicus [33]): 0
- Decrease (Rattus norvegicus [7]): 35%
- Activity rating (Rattus norvegicus [8]): 10%
- Activity rating (Rattus norvegicus [9]): >30%
- Activity rating (Rattus norvegicus [15]): >30%
- Activity rating (Rattus norvegicus [16]): 10%
- Activity rating (Rattus norvegicus [34]): >30%

SMILES: CCO/C(=N\C)Nc1nc2nc(C)ncc2cc1-c1c(Cl)cccc1Cl
- Activity rating (Rattus norvegicus [35]): 0%
- Decrease (Rattus norvegicus [7]): 10%
- Activity rating (Rattus norvegicus [23]): 0%
- Activity rating (Rattus norvegicus [32]): 0%

SMILES: Cc1ncc2cc(-c3c(Cl)cccc3Cl)c(NC(=O)CCl)nc2n1
- Activity rating (Rattus norvegicus [36]): 0%
- Decrease (Rattus norvegicus [7]): 24%
- Activity rating (Rattus norvegicus [26]): 20%
- Activity rating (Rattus norvegicus [16]): 10%

SMILES: CC(=O)Nc1ncc2cc(-c3c(Cl)cccc3Cl)c(NC(C)=O)nc2n1
- Decrease (Rattus norvegicus [7]): 32%
- Activity rating (Rattus norvegicus [12]): 20%
- Activity rating (Rattus norvegicus [15]): >30%
- Activity rating (Rattus norvegicus [32]): 0%

- solubility [1]: 34200 µg/mL (≈ 98.5 mM)
- solubility [2]: 6050 µg/mL (≈ 17.4 mM)
- pKa [19]: 4.1
- half-life [20]: 12.5 h
- half-life [21]: < 0.0833 h
- half-life [37]: 60 h
- pKa [25]: 12.8
SMILES: CC(=O)Nc1nc2nc(C)ncc2cc1-c1c(Cl)cccc1Cl
- Activity rating (Rattus norvegicus [6]): 10%
- Decrease (Rattus norvegicus [7]): 45%
- Activity rating (Rattus norvegicus [26]): 20%
- Activity rating (Rattus norvegicus [9]): >30%
- Activity rating (Rattus norvegicus [15]): >30%
- Activity rating (Rattus norvegicus [27]): 20%
- Activity rating (Rattus norvegicus [34]): >30%

SMILES: CC(=O)Nc1nc2ncncc2cc1-c1ccccc1Br
- Activity rating (Rattus norvegicus [4]): 10%
- Activity rating (Rattus norvegicus [38]): 0%
- Decrease (Rattus norvegicus [7]): 19%
- Activity rating (Rattus norvegicus [30]): 10%

SMILES: Cc1ncc2cc(-c3c(Cl)cccc3Cl)c(NC(=O)NC(C)(C)C)nc2n1
- Activity rating (Rattus norvegicus [23]): 0%
- Activity rating (Rattus norvegicus [39]): 0%
- Activity rating (Rattus norvegicus [32]): 0%

SMILES: CNc1nc2nc(C)ncc2cc1-c1c(Cl)cccc1Cl
- Activity rating (Rattus norvegicus [4]): 10%
- Decrease (Rattus norvegicus [7]): 21%
- Activity rating (Rattus norvegicus [30]): 10%
- Activity rating (Rattus norvegicus [13]): 20%

- solubility [1]: 26600 µg/mL (≈ 64.8 mM)
- solubility [2]: 2630 µg/mL (≈ 6.41 mM)
- pKa [19]: 4.1
- T1/2 [24]: Stable
- half-life [21]: 4 h
- half-life [37]: 54 h
- pKa [25]: 9.8
SMILES: Cc1ncc2cc(-c3c(Cl)cccc3Cl)c(NC(=O)c3cccnc3)nc2n1
- Activity rating (Rattus norvegicus [4]): 10%
- Activity rating (Rattus norvegicus [6]): 10%
- Decrease (Rattus norvegicus [7]): 26%
- Activity rating (Rattus norvegicus [12]): 20%
- Activity rating (Rattus norvegicus [16]): 10%

SMILES: NNc1nncc2ccccc12 [HYDRALAZINE]
- Activity rating (Rattus norvegicus [14]): 10%
- Decrease (Rattus norvegicus [7]): 51% and 27%
- Activity rating (Rattus norvegicus [26]): 20%
